Experimental data published in ChEMBL document CHEMBL1124979, “4-Heterocyclyloxy-2H-1-benzopyran potassium channel activators” (1990).

How the values were obtained:
Rattus norvegicus [1] = assay: Antihypertensive activity measured by maximum fall in the mean blood pressure after an oral administration of 1 mg/kg in spontaneously hypertensive rats; NS= Did not lower the blood pressure significantly; format: functional, organism-based; design: dose 1 mg/kg
Method in brief: (§1)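 Conscious, unrestrained male spontaneously hypertensive rats (Okamoto strain, 280-330 g, blood pressure >180 mmHg), N ≥ 3, given a single 1 mg/kg oral screening dose. Mean arterial pressure was recorded directly via an aortic catheter from 1 h before to 3.5 h after dosing. The value is the mean of the maximum individual falls over 3.5 h; a fall under 18 mmHg counted as not significant.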

Rattus norvegicus [2] = assay: Antihypertensive activity measured by maximum fall in the mean blood pressure after an oral administration of 1 mg/kg in spontaneously hypertensive rats; format: functional; method in brief: as §1
Rattus norvegicus [3] = organism: Rattus norvegicus; assay: Dose required to reduce mean blood pressure by 30 mmHg in spontaneously hypertensive rats; format: functional
Method in brief: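 Conscious male Okamoto SHR (280-330 g, baseline pressure >180 mmHg) fitted with an aortic catheter for continuous direct recording of mean arterial pressure over 3.5 h. Compounds active at the 1 mg/kg oral screen were given orally at 2-4 additional doses. Mean maximal falls were regressed linearly against log dose to derive ED30, the dose in […] lowering pressure by 30 mmHg.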

[4] = Rattus norvegicus, Blood, read-out: ED30

Question: `CC1(C)C=C(Oc2ccc(S)nn2)c2cc(C#N)ccc2O1` was tested. Which BP (Rattus norvegicus [1]) did it give?
Answer: The BP was “Not significant”.

Question: How did the BP (Rattus norvegicus [1]) turn out when `CC1(C)Oc2ccc(C#N)cc2C(n2ccc(N)nc2=O)[C@@H]1O` (stereo partly specified) was run?
Answer: The BP was “Not significant”.

Question: With `CC(C)n1nc(O[C@@H]2c3cc(C#N)ccc3OC(C)(C)[C@H]2O)ccc1=O` as the compound, how does the BP (Rattus norvegicus [2]) read?
Answer: The BP was 32 mmHg.

Question: With `CC1(C)Oc2ccc(C#N)cc2[C@@H](n2ccc(O)cc2=O)[C@@H]1O` as the compound, how does the BP (Rattus norvegicus [2]) read?
Answer: The BP was 28 mmHg.

Question: With `COC(=O)c1ccc2c(c1)[C@@H](Oc1ccnc(O)c1)[C@H](O)C(C)(C)O2` as the compound, how does the BP (Rattus norvegicus [1]) read?
Answer: Its BP is “Not significant”.

Question: `CCn1nc(O[C@@H]2c3cc(C#N)ccc3OC(C)(C)[C@H]2O)ccc1=O` was tested. Which BP (Rattus norvegicus [2]) did it give?
Answer: Its BP is 127 mmHg.

Question: What about the ED30 (Rattus norvegicus [3]; [4]) of the same compound?
Answer: Its ED30 is 0.02 mg/kg.

Question: For `CC(=O)OC1C(Oc2ccc(=O)[nH]n2)c2cc(C#N)ccc2OC1(C)C` (stereo unspecified), which BP (Rattus norvegicus [2]) is on record?
Answer: Its BP is 97 mmHg.

Question: Which BP (Rattus norvegicus [2]) does the source give for `CC1(C)Oc2ccc([N+](=O)[O-])cc2[C@@H](Oc2ccnc(O)c2)[C@@H]1O` here?
Answer: The BP was 117 mmHg.

Question: What about the ED30 (Rattus norvegicus [3]; [4]) of the same compound?
Answer: Its ED30 is 0.013 mg/kg.

Question: `CC1(C)Oc2ccc(C#N)cc2[C@@H](Oc2cc(O)ncn2)[C@@H]1O` was tested. Which BP (Rattus norvegicus [1]) did it give?
Answer: The BP was “Not significant”.

Question: For `CC(=O)Oc1ccn(C2=CC(C)(C)Oc3ccc(C#N)cc32)c(=O)c1`, which BP (Rattus norvegicus [2]) is on record?
Answer: The BP was 28 mmHg.

Question: With `CC1(C)Oc2ccc(C(=N)S)cc2[C@@H](Oc2ccnc(O)c2)[C@@H]1O` as the compound, how does the BP (Rattus norvegicus [1]) read?
Answer: Its BP is “Not significant”.

Question: Which results are given for `CC1(C)Oc2ccc(C#N)cc2[C@@H](Oc2ccnc(O)c2)[C@@H]1O`?
Answer: BP (Rattus norvegicus [2]): 104 mmHg; ED30 (Rattus norvegicus [3]; [4]): 0.006 mg/kg

Question: Which results are given for `Cn1nc(O[C@@H]2c3cc(C#N)ccc3OC(C)(C)[C@H]2O)ccc1=O` (stereo in doubt; 14a)?
Answer: BP (Rattus norvegicus [2]; 1 mg/kg): 124 mmHg; ED30 (Rattus norvegicus [3]; [4]): 0.018 mg/kg

Question: With `CC1(C)Oc2ccc([N+](=O)[O-])cc2C(Oc2ccc(=O)[nH]n2)C1O` (stereo unspecified) as the compound, how does the BP (Rattus norvegicus [2]) read?
Answer: Its BP is 78 mmHg.

Question: How did the BP (Rattus norvegicus [1]) turn out when `CC1(C)Oc2ccc(Br)cc2C(Oc2ccc(=O)[nH]n2)C1O` (stereo unspecified) was run?
Answer: Its BP is “Not significant”.

Question: Which results are given for `CC1(C)Oc2ccc(C#N)cc2C(Oc2ccc(=O)[nH]n2)C1O` (stereo unspecified)?
Answer: BP (Rattus norvegicus [2]): 129 mmHg; ED30 (Rattus norvegicus [3]; [4]): 0.014 mg/kg

Question: For `CC1(C)Oc2ccc(C#N)cc2[C@@H](Oc2ccc(S)nn2)[C@@H]1O`, which BP (Rattus norvegicus [1]) is on record?
Answer: The BP was “Not significant”.

Question: How did the BP (Rattus norvegicus [2]) turn out when `Cn1ccc(O[C@@H]2c3cc(C#N)ccc3OC(C)(C)[C@H]2O)cc1=O` was run?
Answer: Its BP is 83 mmHg.

Question: For `CC1(C)C=C(Oc2ccnc(O)c2)c2cc(C#N)ccc2O1`, which BP (Rattus norvegicus [1]) is on record?
Answer: The BP was “Not significant”.

Question: How did the BP (Rattus norvegicus [2]) turn out when `CC1(C)Oc2ccc(C#N)cc2C(N2CCCC2=O)C1O` (stereo unspecified) [CROMAKALIM] was run?
Answer: Its BP is 78 mmHg.

Question: What about the ED30 (Rattus norvegicus [3]; [4]) of the same compound?
Answer: The ED30 was 0.11 mg/kg.

Question: With `Cn1nc(OC2=CC(C)(C)Oc3ccc(C#N)cc32)ccc1=O` as the compound, how does the BP (Rattus norvegicus [1]) read?
Answer: Its BP is “Not significant”.

Question: `Cn1nc(O[C@@H]2c3cc(C#N)ccc3OC(C)(C)[C@H]2O)ccc1=O` (stereo in doubt; 22a) was tested. Which BP (Rattus norvegicus [2]; 1 mg/kg) did it give?
Answer: The BP was 151 mmHg.

Question: And the ED30 (Rattus norvegicus [3])?
Answer: Its ED30 is 0.013 mg/kg.

Question: How did the BP (Rattus norvegicus [1]) turn out when `CC1(C)Oc2ccc(C#N)cc2C(n2ccc(N)cc2=O)[C@@H]1O` (stereo partly specified) was run?
Answer: Its BP is “Not significant”.

Question: With `Cn1nc(O[C@H]2c3cc(C#N)ccc3OC(C)(C)[C@@H]2O)ccc1=O` as the compound, how does the BP (Rattus norvegicus [2]) read?
Answer: The BP was 19 mmHg.

Question: `CC1(C)Oc2ccc(C(N)=S)cc2C(Oc2ccc(=O)[nH]n2)C1O` (stereo unspecified) was tested. Which BP (Rattus norvegicus [1]) did it give?
Answer: Its BP is “Not significant”.

Question: With `CC1(C)Oc2ccc(C#N)cc2[C@@H](Oc2cccnc2O)[C@@H]1O` as the compound, how does the BP (Rattus norvegicus [1]) read?
Answer: The BP was “Not significant”.

Question: For `CC1(C)Oc2ccc(C#N)cc2[C@@H](Oc2cccnc2N)[C@@H]1O`, which BP (Rattus norvegicus [1]) is on record?
Answer: Its BP is “Not significant”.

Question: Which BP (Rattus norvegicus [2]) does the source give for `CC1(C)Oc2ccc(C#N)cc2[C@@H](Oc2ccc(O)nc2)[C@@H]1O` here?
Answer: Its BP is 23 mmHg.

Question: `CC1(C)C=C(Oc2ccc(=O)[nH]n2)c2cc(C#N)ccc2O1` was tested. Which BP (Rattus norvegicus [1]) did it give?
Answer: The BP was “Not significant”.

Question: How did the BP (Rattus norvegicus [2]) turn out when `CC1(C)C=C(n2ccc(O)cc2=O)c2cc(C#N)ccc2O1` was run?
Answer: Its BP is 19 mmHg.

Question: For `CC1(C)Oc2ccc(C#N)cc2C(n2nc(N)ccc2=O)[C@@H]1O` (stereo partly specified), which BP (Rattus norvegicus [2]) is on record?
Answer: Its BP is 39 mmHg.

Question: `CC1(C)Oc2ccc(C#N)cc2[C@@H](n2[nH]c(=O)ccc2=O)[C@@H]1O` was tested. Which BP (Rattus norvegicus [1]) did it give?
Answer: The BP was “Not significant”.

Question: With `COC(=O)c1ccc2c(c1)C(Oc1ccc(=O)[nH]n1)C(O)C(C)(C)O2` (stereo unspecified) as the compound, how does the BP (Rattus norvegicus [2]) read?
Answer: Its BP is 18 mmHg.

Question: How did the BP (Rattus norvegicus [1]) turn out when `CC1(C)Oc2ccc(C#N)cc2[C@H](Oc2ccc(=O)[nH]n2)[C@H]1O` was run?
Answer: Its BP is “Not significant”.
